The source made the active and inactive calls. The calls are words filed in the database; no cut-off is given here.
Key:
[1] = target: Glutamate carboxypeptidase 2 (Homo sapiens, UniProt Q04609); assay: Inhibition of PSMA (unknown origin)
CWR22R [2] = assay: Cytotoxicity against human 22Rv1 cells after 2 hrs by [3H]thymidine incorporation assay; assay type: functional, cell-based
Method in brief: (§1)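 22RV1 cells seeded at 50 000/well and grown to monolayer over 24–48 h. Drug pulse in fresh medium at 37 °C for 2 h or 24 h, then washed and chased 66 h. Labelled with 3H-thymidine (1 mCi/mL) for 4 h, TCA-precipitated, NaOH-solubilized and scintillation counted. IC50 from % incorporation vs log concentration.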

CWR22R [3] = assay: Cytotoxicity against human 22Rv1 cells after 24 hrs by [3H]thymidine incorporation assay; assay type: functional, cell-based; method in brief: as §1
CWR22R [4] = assay: Antitumor activity against human 22Rv1 cells xenografted in nu/nu mouse assessed as regression of tumor growth at 2 umol/kg, ip administered as single dose on alternative days, 3 days/week for 3 weeks; assay type: functional, organism-based
Method in brief: (§2)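 Male nu/nu mice, 5–6 weeks old, given 2 × 10^6 22RV1 cells in 20% HC Matrigel in the right shoulder. Dosing began at tumor ~100 mm3, 5 mice/group, ip in sterile saline (100 μL). Tumors measured by caliper every 2–3 days, volume = 0.5 × L × W2. Body weight recorded at each dosing. Live mice counted per dose. Untreated controls got saline.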

CWR22R [5] = assay: Antitumor activity against human 22Rv1 cells xenografted in nu/nu mouse assessed as regression of tumor growth at 2 umol/kg, ip administered as single dose on alternative days, 3 days/week for 3 weeks co-administered with 100 fold excess dose of DUPA-Aoc-Phe-Phe-Dap-Asp-Cys reagent; assay type: functional, organism-based; method in brief: as §2
Mus musculus [6] = assay: Toxicity in human 22Rv1 cells xenografted nu/nu mouse at 2 umol/kg, ip administered as single dose on alternative days, 3 days/week for 3 weeks; assay type: organism-based, CWR22R; conditions: in vivo; method in brief: as §2
Mus musculus [7] = assay: Toxicity in human 22Rv1 cells xenografted nu/nu mouse assessed as induction of mouse death at 2 umol/kg, ip administered as single dose on alternative days, 3 days/week for 3 weeks; assay type: organism-based, CWR22R; conditions: in vivo; method in brief: as §2
Mus musculus [8] = assay: Toxicity in human 22Rv1 cells xenografted nu/nu mouse assessed as effect on body weight at 2 umol/kg, ip administered as single dose on alternative days, 3 days/week for 3 weeks; assay type: organism-based, CWR22R; conditions: in vivo; method in brief: as §2
CWR22R [9] = assay: Antitumor activity against human 22Rv1 cells xenografted in nu/nu mouse assessed as reduction in tumor mass at 2 umol/kg, ip administered as single dose on alternative days, 3 days/week for 3 weeks by hematoxylin and eosin staining; assay type: functional, organism-based

Chain of Glutamate carboxypeptidase 2 (Q04609 whole entry): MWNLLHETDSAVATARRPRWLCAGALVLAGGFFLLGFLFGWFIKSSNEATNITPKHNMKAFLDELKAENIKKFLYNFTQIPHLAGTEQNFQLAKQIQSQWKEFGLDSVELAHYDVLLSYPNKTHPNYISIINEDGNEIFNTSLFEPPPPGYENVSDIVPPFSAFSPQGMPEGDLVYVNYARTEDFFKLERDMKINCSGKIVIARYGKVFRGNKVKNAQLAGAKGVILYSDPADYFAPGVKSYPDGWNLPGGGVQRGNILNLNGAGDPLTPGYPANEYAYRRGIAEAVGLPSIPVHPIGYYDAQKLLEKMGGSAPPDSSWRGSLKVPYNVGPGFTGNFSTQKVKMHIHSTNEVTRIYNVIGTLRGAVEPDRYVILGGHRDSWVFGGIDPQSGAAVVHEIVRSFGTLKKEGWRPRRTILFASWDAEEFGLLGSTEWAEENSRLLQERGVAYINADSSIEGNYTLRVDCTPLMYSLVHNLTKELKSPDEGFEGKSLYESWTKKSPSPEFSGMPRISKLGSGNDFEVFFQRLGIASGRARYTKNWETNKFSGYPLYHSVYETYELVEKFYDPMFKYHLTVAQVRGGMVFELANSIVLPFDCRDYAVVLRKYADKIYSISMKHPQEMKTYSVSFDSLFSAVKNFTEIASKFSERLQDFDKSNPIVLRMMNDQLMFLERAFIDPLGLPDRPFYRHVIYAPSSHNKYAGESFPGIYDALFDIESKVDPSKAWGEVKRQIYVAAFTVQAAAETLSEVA

SMILES | IC50 [1] | IC50 (CWR22R [2]; cwr22r) | IC50 (CWR22R [3]) | Activity (CWR22R [4]) | Activity (CWR22R [5]) | Activity (Mus musculus [6]) | Activity (Mus musculus [7]) | Activity (Mus musculus [8]) | Activity (CWR22R [9]) | IC50 (CWR22R [2]; Homo sapiens, 22Rv1, read-out: IC50)
O=C(O)CC[C@H](NC(=O)N[C@@H](CCC(=O)O)C(=O)O)C(=O)O | 47 nM | – | – | – | – | – | – | – | – | –
COc1cc2c3c(n(CCCN4CCOCC4)c(=O)c2cc1OC)-c1cc(OC)c(OC(=O)OCCSSC[C@H](NC(=O)[C@H](CC(=O)O)NC(=O)[C@@H](N)CNC(=O)[C@H](Cc2ccccc2)NC(=O)[C@H](Cc2ccccc2)NC(=O)CCCCCCCNC(=O)CC[C@H](NC(=O)N[C@@H](CCC(=O)O)C(=O)O)C(=O)O)C(=O)O)cc1C3=O | – | Not Active | 11.4 nM | Active | inactive | Non-toxic | Non-toxic | Non-toxic | Active | –
COc1cc2c(cc1O)C(=O)c1c-2n(CCCN2CCOCC2)c(=O)c2cc(OC)c(OC)cc12 | – | – | – | Active | – | Toxic | Toxic | Non-toxic | – | 2 nM

— ChEMBL document CHEMBL3414449, “DUPA conjugation of a cytotoxic indenoisoquinoline topoisomerase I inhibitor for selective prostate cancer cell targeting” (J Med Chem, 2015)
